The values below come from ChEMBL document CHEMBL3785023, “Development and Pharmacological Characterization of Selective Blockers of 2-Arachidonoyl Glycerol Degradation with Efficacy in Rodent Models of Multiple Sclerosis and Pain” (J Med Chem, 2016).

pIC50: −log10 of the molar value. Activity calls are given as the source filed them. The calls are words filed in the database; no cut-off is given here.

Series [1] concerns the target Acyl-protein thioesterase 1/2 (Rattus norvegicus) (UniProt P70470+Q9QYL8). The experiment in a line: Inhibition of LYPLA1/2 in rat brain membranes at 500 to 1000 nM preincubated for 20 mins followed by fluorophosphonate-rhodamine addition measured after 30 mins by competitive affinity based proteomic profiling assay. The class given is cell membranes. Particulars: Membrane. Summed up:
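Rat brain membranes (1 mg/mL) preincubated with 1–1000 nM inhibitor or DMSO for 20 min at 37 °C. FP-rhodamine then added and incubated a further 30 min at 37 °C. Samples run on SDS-PAGE and serine hydrolase bands quantified by in-gel fluorescence.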

Series [2] concerns Mus musculus. The experiment in a line: Inhibition of demyelination in experimental autoimmune encephalomyelitis C57BL/6J mouse spinal cord at 3 mg/kg, ip administered post CB2 antagonist/inverse agonist AM630 addition by luxol fast blue staining based microscopic analysis. The class given is functional, organism-based. Summed up:
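EAE induced in female C57BL/6J mice with MOG35-55, then 3 mg/kg i.p. daily. AM251 or AM630 (1 mg/kg), where used, given 10 min before each dose. Spinal cord white matter stained with Luxol Fast Blue and demyelinated areas assessed by microscopy.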

The test system of series [3] is Mus musculus. The series can be described thus: Change in cumulative score in myelin oligodendrocyte glycoprotein (35 to 55)-induced C57BL/6J mouse experimental autoimmune encephalomyelitis model of multiple sclerosis at 3 mg/kg, ip dosed on day 6 postimmunization up to 21 day postimmunization measured from day 8 postimmunization. The series is classed as functional, organism-based. The essentials:
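Female C57BL/6J mice immunized with MOG35-55 peptide. Given 3 mg/kg i.p. daily from day 6 post-immunization to the acute stage (21 ± 1 d.p.i.). Clinical score recorded daily and as a cumulative score; n = 7–9 per group.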

Series [4] has as its system Mus musculus. The series can be described thus: Antinociceptive activity in CD-1 mouse assessed as inhibition of formalin-induced pain response at 0.1 to 0.3 mg/kg, ip dosed 10 mins before formalin injection measured during early phase. The series is classed as functional, organism-based. The essentials:
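Male CD-1 mice, n = 6 per group, injected with formalin (1.25% in saline, 30 μL) into the dorsal hind paw. Inhibitor (0.1 or 0.3 mg/kg i.p. in 0.5% DMSO/saline) given 10 min before formalin. Where used, AM251 or AM630 (1 mg/kg i.p.) given 10 min before the inhibitor. Time spent lifting, licking, shaking or flinching the injected paw recorded every 5 min over 60 min.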

For series [5], the system named is Mus musculus. The series can be described thus: Reduction of disease index score in myelin oligodendrocyte glycoprotein (35 to 55)-induced C57BL/6J mouse experimental autoimmune encephalomyelitis model of multiple sclerosis at 3 mg/kg, ip administered post CB2 antagonist/inverse agonist AM630 addition dosed on day 6 postimmunization up to 21 day postimmunization measured from day 12 postimmunization. The series is classed as functional, organism-based. The essentials:
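Female C57BL/6J mice immunized with MOG35-55 were randomly assigned to groups. They received 3 mg/kg i.p. daily from 6 days post-immunization up to 21±1 d.p.i. AM251 or AM630, 1 mg/kg i.p., was given 10 min before each dose for 14 days. Clinical score was recorded daily and as cumulative score, reported as mean ± SEM. Group sizes were 4–9 mice.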

Series [6] has as its system Mus musculus. The experiment in a line: Reduction of IBA1 positive cells in white matter anterior fasciculus of experimental autoimmune encephalomyelitis C57BL/6J mouse spinal cord at 3 mg/kg, ip administered post CB1 antagonist/inverse agonist AM251 addition by immunofluorescence assay. The class given is functional, organism-based. Summed up:
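MOG35-55-immunized female C57BL/6J mice were given 3 mg/kg i.p. daily. AM251 or AM630, each at 1 mg/kg, was given 10 min before each dose. Iba1 immunofluorescence with DAPI was done on spinal cord white matter (anterior fasciculus). Positive cells were counted per optic field. One-way ANOVA with Bonferroni test.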

For series [7], the system named is Heart. The series can be described thus: Cardiotoxicity in Langendorff-perfused Sprague-Dawley rat heart assessed as coronary perfusion pressure at 1 uM (reference value: 57.45 +/- 2.58 mmHg). The class given is toxicity, tissue-based.
The target of series [8] is T1, Fatty-acid amide hydrolase 1 (Homo sapiens, UniProt O00519).
T1 sequence (O00519 whole entry): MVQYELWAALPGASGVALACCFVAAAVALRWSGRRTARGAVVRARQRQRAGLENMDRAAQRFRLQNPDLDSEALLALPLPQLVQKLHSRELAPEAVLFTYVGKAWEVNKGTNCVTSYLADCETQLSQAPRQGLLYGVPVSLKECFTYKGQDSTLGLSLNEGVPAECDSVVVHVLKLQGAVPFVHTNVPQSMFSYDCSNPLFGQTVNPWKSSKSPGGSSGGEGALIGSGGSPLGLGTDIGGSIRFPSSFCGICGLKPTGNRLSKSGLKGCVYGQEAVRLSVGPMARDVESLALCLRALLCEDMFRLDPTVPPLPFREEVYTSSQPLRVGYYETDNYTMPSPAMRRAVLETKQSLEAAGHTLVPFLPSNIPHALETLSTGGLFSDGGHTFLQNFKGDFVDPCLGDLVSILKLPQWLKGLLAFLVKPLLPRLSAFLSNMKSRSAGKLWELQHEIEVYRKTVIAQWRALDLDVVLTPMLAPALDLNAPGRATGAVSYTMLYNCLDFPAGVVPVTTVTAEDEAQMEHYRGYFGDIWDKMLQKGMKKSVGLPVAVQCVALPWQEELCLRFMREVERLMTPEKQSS
The experiment in a line: Inhibition of recombinant C-terminal His-tagged human FAAH expressed in sf21 cells using N-arachidonoyl-[14C]-ethanolamine as substrate assessed as reduction in [14C]ethanolamine production incubated for 30 mins by scintillation counting method. The essentials: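 Human recombinant FAAH (2 µg/sample) incubated in 50 mM Tris-HCl, pH 9.5, 37 °C, 30 min with N-arachidonoyl-[14C]-ethanolamine diluted with unlabelled AEA. [14C]-ethanolamine released was quantified by scintillation counting of the aqueous phase after extraction with 2 volumes CHCl3/MeOH 1:1. Values are means of three experiments.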

The next series relates to Salmonella typhimurium. The experiment in a line: Mutagenicity in Salmonella typhimurium TA98 assessed as increase in number of colonies up to >200 uM by Ames test in presence of S9 fraction. The series is classed as toxicity, organism-based. Particulars: salmonella enterica subsp. enterica serovar typhimurium.
The next series has as its target Cannabinoid receptor 2 (Homo sapiens, UniProt P34972). The experiment in a line: Displacement of [3H]-CP-55940 from human recombinant CB2 receptor expressed in HEK293 cells after 90 mins. The series is classed as cell-based. The essentials: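 Membranes from HEK-293 cells stably expressing human CB1 (Bmax 2.9 pmol/mg) or CB2 (Bmax 6.0 pmol/mg) incubated 90 min at 30 °C with [3H]-CP-55,940: 0.4 nM for CB1, 0.53 nM for CB2. Non-specific binding defined with 10 µM WIN 55212-2.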

Series [9] deals with Heart. The experiment in a line: Cardiotoxicity in Langendorff-perfused Sprague-Dawley rat heart assessed as atrioventricular conduction time at 0.01 uM by ECG analysis (reference value: 45.62 +/- 4.49 milliseconds). The class given is toxicity, tissue-based.
For series [10], the system named is Heart. The series can be described thus: Cardiotoxicity in Langendorff-perfused Sprague-Dawley rat heart assessed as time duration of cardiac cycle length at 0.001 uM by ECG analysis (reference value: 238.38 +/- 9.23 milliseconds). The series is classed as toxicity, tissue-based.
Series [11] deals with Heart. The series can be described thus: Cardiotoxicity in Langendorff-perfused Sprague-Dawley rat heart assessed as time duration of cardiac cycle length at 0.01 uM by ECG analysis (reference value: 238.38 +/- 9.23 milliseconds). The series is classed as toxicity, tissue-based.
Series [12] concerns Mus musculus. The series can be described thus: Toxicity in C57BL/6J mouse assessed as changes in locomotor activity at 3 mg/kg, ip. Particulars: in vivo. The class given is organism-based.

Cannabinoid receptor 2, sequence (P34972 whole entry): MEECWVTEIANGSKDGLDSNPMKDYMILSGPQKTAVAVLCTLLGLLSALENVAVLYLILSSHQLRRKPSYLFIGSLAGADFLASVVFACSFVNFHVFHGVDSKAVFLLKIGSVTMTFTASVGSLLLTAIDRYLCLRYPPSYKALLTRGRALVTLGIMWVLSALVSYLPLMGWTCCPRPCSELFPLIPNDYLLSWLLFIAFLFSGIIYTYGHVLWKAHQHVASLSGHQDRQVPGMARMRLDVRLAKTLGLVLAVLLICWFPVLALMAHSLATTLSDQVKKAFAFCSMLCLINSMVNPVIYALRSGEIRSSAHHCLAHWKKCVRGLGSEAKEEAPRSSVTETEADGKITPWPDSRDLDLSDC
Acyl-protein thioesterase 1/2 (Rattus norvegicus), sequence (P70470 whole entry, looked up): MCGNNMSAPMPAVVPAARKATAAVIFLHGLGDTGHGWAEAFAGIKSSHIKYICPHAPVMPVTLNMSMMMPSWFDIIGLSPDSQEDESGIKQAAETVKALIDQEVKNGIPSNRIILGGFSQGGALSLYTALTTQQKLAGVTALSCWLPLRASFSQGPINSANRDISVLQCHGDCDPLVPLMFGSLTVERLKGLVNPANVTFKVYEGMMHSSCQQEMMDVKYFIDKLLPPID
Acyl-protein thioesterase 1/2 (Rattus norvegicus), sequence (Q9QYL8 whole entry, looked up): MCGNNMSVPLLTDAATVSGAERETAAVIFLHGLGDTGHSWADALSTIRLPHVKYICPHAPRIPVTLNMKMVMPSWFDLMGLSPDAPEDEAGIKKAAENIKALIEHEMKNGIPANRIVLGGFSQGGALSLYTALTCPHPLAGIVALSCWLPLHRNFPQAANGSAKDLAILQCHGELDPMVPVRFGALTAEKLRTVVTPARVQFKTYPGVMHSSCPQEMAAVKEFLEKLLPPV

Take `O=C1[C@H](c2ccc(F)cc2)[C@@H](c2ccc3c(c2)OCO3)N1C1CCN(C(=O)n2cncn2)CC1` (racemic) [listing 1 of 2 here]: the inhibition entry (in [1]; in the series on Mus musculus [4]) was “Active” throughout. Moreover, in the series with Mus musculus [2], the inhibition entry is “inactive”. Also, the outcome in the series with Mus musculus [3] was Active. Also, the outcome with Mus musculus [5] and in the series with Mus musculus [6] was inactive.
As to `O=C1[C@H](c2ccc(F)cc2)[C@@H](c2ccc3c(c2)OCO3)N1C1CCN(C(=O)n2cncn2)CC1` (racemic) [listing 2 of 2 here], the Activity in the series on Heart [7] is on record as 75.19 mmHg; in the series with Salmonella typhimurium it was “Non-toxic”; with Mus musculus [12], “Non-toxic”. Moreover, the pIC50 was 5.54 in series [8] and less than 5.00 on Cannabinoid receptor 2. Further, the results for the Time in the series on Heart [9], in the series on Heart [10] and in the series on Heart [11] were 46.46 ms, 236.93 ms and 236.8 ms, respectively.
